The source of these data is ChEMBL document CHEMBL3351863, “Optimization of 2-phenyl-pyrimidine-4-carboxamides towards potent, orally bioavailable and selective P2Y(12) antagonists for inhibition of platelet aggregation” (Bioorg Med Chem Lett, 2014).

Data set [1] addresses T1, Cytochrome P450 3A4 (Homo sapiens, UniProt P08684). Kind of data set: Inhibition of CYP3A4 in human liver microsomes assessed as reduction in testosterone 6beta-hydroxylation. It is filed as ADME.
The next data set addresses P2Y purinoceptor 12 (Homo sapiens, UniProt Q9H244). Kind of data set: Displacement of [3H]-2-methyl-thio-adenosine 5'-diphosphate from human recombinant P2Y12 expressed in CHO cell membranes by scintillation counting method. The gist of the method: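 CHO cells expressing recombinant P2Y₁₂ receptors, incubated with tritium-labeled 2-methyl-thio-adenosine 5'-diphosphate plus test compound; IC₅₀ from displacement curves, each point in triplicate; reference compound run with every compound set, and set re-analyzed if its IC₅₀ fell outside pre-set 95% confidence interval.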

Data set [2] is described as follows: Solubility in neutral pH. It is filed as physicochemical.
Data set [3] concerns Liver microsome. The data set is described as follows: Metabolic stability assay in human liver microsomes assessed as parent drug disappearance at 1 uM after 20 mins by HPLC and mass spectrometry method. It is filed as ADME.
In data set [4] the target is T1, Cytochrome P450 3A4. Kind of data set: Inhibition of CYP3A4 in human liver microsomes assessed as reduction in midazolam 1'-hydroxylation. It is filed as ADME.
In data set [5] the test system is Platelet. The data set is described as follows: Inhibition of ADP-induced platelet aggregation in human platelet rich plasma by in-vitro light transmission aggregometry assay. The conditions noted are these: Homo sapiens, Platelet, Plasma. It is filed as functional. The gist of the method: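 Human platelet-rich plasma incubated with compound, aggregation induced by 3 µM ADP and read by light transmission aggregometry; IC₅₀ derived from concentration–response curve.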

Data set [6] deals with Voltage-gated inwardly rectifying potassium channel KCNH2 (Homo sapiens, UniProt Q12809). The data set is described as follows: Inhibition of human ERG expressed in HEK cells by patch-clamp assay. It is filed as cell-based. Conditions: hek293; call rule not given here.
The target in another data set is Cytochrome P450 2C9 (Homo sapiens, UniProt P11712). Kind of data set: Inhibition of CYP2C9 in human liver microsomes assessed as reduction in diclofenac 4'-hydroxylation. It is filed as ADME.
A short description of data set [7]: Solubility in basic pH. It is filed as physicochemical.
Data set [8] deals with Platelet. Kind of data set: Inhibition of ADP-induced platelet aggregation in human platelet rich plasma assessed as remaining activity at 500 nM by in-vitro light transmission aggregometry assay. It is filed as functional. The gist of the method:
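Light transmission aggregometry in human platelet-rich plasma; compound incubated, aggregation triggered with 3 µM ADP; remaining activity (RA) recorded at a single compound level (1000, 500 or 100 nM).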

In data set [9] the test system is Liver microsome. The data set is described as follows: Metabolic stability assay in rat liver microsomes assessed as parent drug disappearance at 1 uM after 20 mins by HPLC and mass spectrometry method. It is filed as ADME.
Data set [10] can be described thus: Potency shift, ratio of IC50 for inhibition of ADP-induced platelet aggregation in human platelet rich plasma to IC50 for displacement of [3H]-2-methyl-thio-adenosine 5'-diphosphate from human recombinant P2Y12 expressed in CHO cell membranes.
For another data set, the target named is Cytochrome P450 2D6 (Homo sapiens, UniProt P10635). The data set is described as follows: Inhibition of CYP2D6 in human liver microsomes assessed as reduction in dextromethorphan-O demethylation. It is filed as ADME.
Sequence of Cytochrome P450 2D6 (P10635 whole entry): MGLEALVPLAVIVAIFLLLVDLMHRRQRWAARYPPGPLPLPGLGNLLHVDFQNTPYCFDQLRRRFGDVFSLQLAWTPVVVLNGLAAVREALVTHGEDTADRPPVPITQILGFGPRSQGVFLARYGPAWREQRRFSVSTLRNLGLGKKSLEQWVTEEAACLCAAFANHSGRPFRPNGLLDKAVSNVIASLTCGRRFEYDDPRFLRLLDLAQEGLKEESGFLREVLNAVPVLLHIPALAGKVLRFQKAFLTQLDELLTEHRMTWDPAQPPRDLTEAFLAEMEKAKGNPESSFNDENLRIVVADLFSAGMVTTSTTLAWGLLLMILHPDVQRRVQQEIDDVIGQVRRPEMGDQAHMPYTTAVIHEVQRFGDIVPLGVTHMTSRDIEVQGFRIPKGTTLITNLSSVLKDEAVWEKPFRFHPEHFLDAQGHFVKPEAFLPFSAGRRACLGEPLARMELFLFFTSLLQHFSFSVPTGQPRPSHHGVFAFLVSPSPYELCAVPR

T1 sequence (P08684 whole entry): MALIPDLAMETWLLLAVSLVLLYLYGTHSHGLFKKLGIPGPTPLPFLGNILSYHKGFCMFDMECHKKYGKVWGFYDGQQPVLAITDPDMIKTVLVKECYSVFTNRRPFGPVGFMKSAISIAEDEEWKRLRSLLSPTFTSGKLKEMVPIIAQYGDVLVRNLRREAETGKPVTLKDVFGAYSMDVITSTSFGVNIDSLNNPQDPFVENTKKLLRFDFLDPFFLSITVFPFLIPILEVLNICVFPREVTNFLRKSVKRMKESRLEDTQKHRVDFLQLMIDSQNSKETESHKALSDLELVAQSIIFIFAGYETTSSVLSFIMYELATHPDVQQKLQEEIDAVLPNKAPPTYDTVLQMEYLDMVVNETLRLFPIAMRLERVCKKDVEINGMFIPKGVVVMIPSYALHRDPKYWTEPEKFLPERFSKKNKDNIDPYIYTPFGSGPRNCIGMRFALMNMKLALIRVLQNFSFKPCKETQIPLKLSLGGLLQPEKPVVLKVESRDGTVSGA
Sequence of Voltage-gated inwardly rectifying potassium channel KCNH2 (Q12809 whole entry): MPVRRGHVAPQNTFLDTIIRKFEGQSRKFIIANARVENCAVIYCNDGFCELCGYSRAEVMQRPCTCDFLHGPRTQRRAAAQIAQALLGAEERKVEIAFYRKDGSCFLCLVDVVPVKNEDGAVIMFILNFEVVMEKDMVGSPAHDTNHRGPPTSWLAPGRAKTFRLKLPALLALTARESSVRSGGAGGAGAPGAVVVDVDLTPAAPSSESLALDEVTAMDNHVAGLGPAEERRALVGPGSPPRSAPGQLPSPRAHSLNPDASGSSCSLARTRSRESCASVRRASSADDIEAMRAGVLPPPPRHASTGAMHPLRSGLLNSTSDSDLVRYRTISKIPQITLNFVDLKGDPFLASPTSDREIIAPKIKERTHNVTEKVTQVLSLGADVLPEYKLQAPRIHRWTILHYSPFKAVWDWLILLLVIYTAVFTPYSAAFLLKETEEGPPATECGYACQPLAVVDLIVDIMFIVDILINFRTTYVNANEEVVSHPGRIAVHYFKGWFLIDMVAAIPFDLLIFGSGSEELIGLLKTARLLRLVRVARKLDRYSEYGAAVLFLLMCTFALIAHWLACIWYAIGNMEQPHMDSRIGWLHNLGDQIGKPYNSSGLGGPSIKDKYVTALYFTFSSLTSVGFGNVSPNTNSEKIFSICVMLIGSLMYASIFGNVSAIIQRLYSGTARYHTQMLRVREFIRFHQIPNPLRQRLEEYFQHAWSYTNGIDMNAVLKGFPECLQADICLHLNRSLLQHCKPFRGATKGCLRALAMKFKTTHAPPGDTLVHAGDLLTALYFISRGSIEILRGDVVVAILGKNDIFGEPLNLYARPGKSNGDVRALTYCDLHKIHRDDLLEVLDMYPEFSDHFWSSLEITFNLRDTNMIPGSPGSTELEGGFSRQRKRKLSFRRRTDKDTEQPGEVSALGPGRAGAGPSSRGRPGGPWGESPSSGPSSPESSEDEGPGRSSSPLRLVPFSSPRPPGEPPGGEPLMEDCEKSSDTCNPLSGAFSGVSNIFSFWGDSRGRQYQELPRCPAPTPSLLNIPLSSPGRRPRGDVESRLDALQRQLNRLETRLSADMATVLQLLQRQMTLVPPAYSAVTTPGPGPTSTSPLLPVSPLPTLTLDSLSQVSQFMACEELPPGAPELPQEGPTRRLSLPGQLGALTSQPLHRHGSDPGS
Sequence of Cytochrome P450 2C9 (P11712 whole entry): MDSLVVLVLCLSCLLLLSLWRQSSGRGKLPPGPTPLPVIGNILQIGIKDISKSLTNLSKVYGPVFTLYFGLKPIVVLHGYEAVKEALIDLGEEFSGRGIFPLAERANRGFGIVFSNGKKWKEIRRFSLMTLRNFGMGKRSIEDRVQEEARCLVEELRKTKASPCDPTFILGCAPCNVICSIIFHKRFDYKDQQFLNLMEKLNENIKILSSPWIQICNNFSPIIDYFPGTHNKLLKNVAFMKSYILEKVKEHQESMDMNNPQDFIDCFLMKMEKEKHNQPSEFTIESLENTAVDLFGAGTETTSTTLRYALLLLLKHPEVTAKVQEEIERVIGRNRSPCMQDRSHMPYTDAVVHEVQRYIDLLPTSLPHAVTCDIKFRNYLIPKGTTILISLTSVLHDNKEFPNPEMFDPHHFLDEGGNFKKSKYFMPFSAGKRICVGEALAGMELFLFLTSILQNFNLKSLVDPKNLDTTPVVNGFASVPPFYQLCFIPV
Sequence of P2Y purinoceptor 12 (Q9H244 whole entry): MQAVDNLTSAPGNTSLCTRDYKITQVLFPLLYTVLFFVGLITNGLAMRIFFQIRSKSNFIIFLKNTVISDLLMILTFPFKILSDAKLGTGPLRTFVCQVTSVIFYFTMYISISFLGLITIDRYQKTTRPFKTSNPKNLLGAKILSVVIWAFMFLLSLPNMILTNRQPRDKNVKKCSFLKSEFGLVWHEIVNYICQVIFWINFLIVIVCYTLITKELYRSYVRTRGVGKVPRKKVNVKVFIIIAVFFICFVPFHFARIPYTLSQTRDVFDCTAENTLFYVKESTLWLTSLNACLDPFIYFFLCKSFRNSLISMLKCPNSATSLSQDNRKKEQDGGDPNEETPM

`CCOC(=O)N1CCN(C(=O)[C@H](CCC(=O)O)NC(=O)c2cc(-n3cc(C)cn3)nc(-c3ccccc3)n2)CC1`: the “inhibition (INH)” value (at Cytochrome P450 3A4 [1]; at Cytochrome P450 3A4 [4]; in data set [6]; on Cytochrome P450 2C9; on Cytochrome P450 2D6) was “Not Active” throughout. Besides, the IC50 at P2Y purinoceptor 12 came out at 27 nM; in the data set with Platelet [5], 318 nM. Moreover, the solubility entry in data set [2] and in data set [7] was “soluble” in each case. Besides, the Stability result in the data set with Liver microsome [3] and with Liver microsome [9] was “Stable” each time. Also, the Activity in the data set with Platelet [8] came to 30%. Also, in data set [10], the “Ratio IC50” value came to 12.

Regarding `CCOC(=O)N1CCN(C(=O)[C@H](CCC(=O)O)NC(=O)c2cc(N3CCCCC3CN(C)C)nc(-c3ccccc3)n2)CC1` (stereo partly drawn), the “inhibition (INH)” value (on Cytochrome P450 3A4 [1]; on Cytochrome P450 3A4 [4]; in data set [6]; at Cytochrome P450 2C9; at Cytochrome P450 2D6) was “Not Active” in each case. Besides, the concentration for half-maximal inhibition (IC50) on P2Y purinoceptor 12 is 291 nM. For the same molecule, the solubility entry in data set [2] and in [7] was “soluble” in each case. For the same molecule, the Stability entry in the data set on Liver microsome [3] and in the data set with Liver microsome [9] was “Stable” each time. For the same molecule, the Activity in the data set on Platelet [8] was 30%.

For the molecule `CCOC(=O)N1CCN(C(=O)[C@H](CCC(=O)O)NC(=O)c2cc(NS(=O)(=O)c3ccccc3)nc(-c3ccccc3)n2)CC1`, the “inhibition (INH)” value (on Cytochrome P450 3A4 [1]; on Cytochrome P450 3A4 [4]; in data set [6]; at Cytochrome P450 2C9; on Cytochrome P450 2D6) was “Not Active” throughout. Further, the IC50 at P2Y purinoceptor 12 is 266 nM. Further, the solubility entry in data set [2] and in data set [7] was “soluble” each time. In addition, the Stability entry with Liver microsome [3] and in the data set on Liver microsome [9] was “Stable” throughout.

Take `CCOC(=O)N1CCN(C(=O)[C@H](CCC(=O)O)NC(=O)c2cc(N3CCCCC3)nc(-c3ccccc3)n2)CC1`: the “inhibition (INH)” value (on Cytochrome P450 3A4 [1]; at Cytochrome P450 3A4 [4]; in data set [6]; at Cytochrome P450 2C9; at Cytochrome P450 2D6) was “Not Active” in each case. Besides, the IC50 at P2Y purinoceptor 12 is 201 nM. For the same molecule, the solubility result in data set [2] and in data set [7] was “soluble” each time. Also, the Stability entry in the data set on Liver microsome [3] and in the data set with Liver microsome [9] was “Stable” in each case. Further, the Activity with Platelet [8] worked out at 30%.

Regarding `CCOC(=O)N1CCN(C(=O)[C@H](CCC(=O)O)NC(=O)c2cc(N[C@H]3CC[C@H](O)CC3)nc(-c3ccccc3)n2)CC1`, the “inhibition (INH)” value (on Cytochrome P450 3A4 [1]; on Cytochrome P450 3A4 [4]; in data set [6]; on Cytochrome P450 2C9; at Cytochrome P450 2D6) was “Not Active” each time. Moreover, the solubility result in [2] and in [7] was “soluble” throughout. In addition, the Stability entry in the data set with Liver microsome [3] and in the data set on Liver microsome [9] was “Stable” each time. The Activity in the data set on Platelet [8] is 30%.

For `CCOC(=O)N1CCN(C(=O)[C@H](CCC(=O)O)NC(=O)c2cc(CN3CCOCC3)nc(-c3ccccc3)n2)CC1`, the “inhibition (INH)” value (on Cytochrome P450 3A4 [1]; at Cytochrome P450 3A4 [4]; in data set [6]; at Cytochrome P450 2C9; at Cytochrome P450 2D6) was “Not Active” in each case. Also, the IC50 at P2Y purinoceptor 12 amounted to 428 nM. Besides, the solubility result in data set [2] and in data set [7] was “soluble” each time. Also, the Stability entry in the data set with Liver microsome [3] and in the data set with Liver microsome [9] was “Stable” throughout.

In the case of `CCCCOC(=O)N1CCN(C(=O)[C@H](CCC(=O)O)NC(=O)c2cc([C@H]3C[C@H]3COC)nc(-c3ccccc3)n2)CC1` (racemic), the “inhibition (INH)” value (at Cytochrome P450 3A4 [1]; at Cytochrome P450 3A4 [4]; in [6]; at Cytochrome P450 2C9; at Cytochrome P450 2D6) was “Not Active” throughout. Moreover, the IC50 on P2Y purinoceptor 12 is 9 nM; in the data set on Platelet [5], 287 nM. Besides, the solubility entry in data set [2] and in data set [7] was “soluble” each time. For the same molecule, the Stability result in the data set with Liver microsome [3] and in the data set on Liver microsome [9] was “Stable” each time. Moreover, the “Ratio IC50” value in data set [10] was determined as 32.

Consider `CCOC(=O)N1CCN(C(=O)[C@H](CCC(=O)O)NC(=O)c2cc(NCCCO)nc(-c3ccccc3)n2)CC1`, for which the “inhibition (INH)” value (on Cytochrome P450 3A4 [1]; on Cytochrome P450 3A4 [4]; in data set [6]; at Cytochrome P450 2C9; on Cytochrome P450 2D6) was “Not Active” each time. Moreover, the IC50 on P2Y purinoceptor 12 was 279 nM. Also, the solubility result in [2] and in data set [7] was “soluble” throughout. For the same molecule, the Stability result with Liver microsome [3] and with Liver microsome [9] was “Stable” throughout. Also, the Activity in the data set with Platelet [8] turned out to be 30%.

In the case of `CCOC(=O)N1CCN(C(=O)[C@H](CCC(=O)O)NC(=O)c2cc(NC(C)C)nc(-c3ccccc3)n2)CC1`, the “inhibition (INH)” value (at Cytochrome P450 3A4 [1]; on Cytochrome P450 3A4 [4]; in data set [6]; at Cytochrome P450 2C9; at Cytochrome P450 2D6) was “Not Active” throughout. The values for the IC50 at P2Y purinoceptor 12 and with Platelet [5] were 95.5 nM and 724 nM, respectively. Also, the solubility result in data set [2] and in data set [7] was “soluble” throughout. Besides, the Stability result in the data set with Liver microsome [3] and in the data set on Liver microsome [9] was “Stable” throughout. The “Ratio IC50” value in data set [10] is recorded as 7.6.

With `CCOC(=O)N1CCN(C(=O)[C@H](CCC(=O)O)NC(=O)c2cc(CN3CCCCC3)nc(-c3ccccc3)n2)CC1`, the “inhibition (INH)” value (at Cytochrome P450 3A4 [1]; at Cytochrome P450 3A4 [4]; in data set [6]; on Cytochrome P450 2C9; on Cytochrome P450 2D6) was “Not Active” in each case. The IC50 on P2Y purinoceptor 12 was found to be 533 nM. In addition, the solubility entry in data set [2] and in data set [7] was “soluble” in each case. Further, the Stability result in the data set with Liver microsome [3] and in the data set with Liver microsome [9] was “Stable” throughout.

`CCCCOC(=O)N1CCN(C(=O)[C@H](CCC(=O)O)NC(=O)c2cc([C@H]3C[C@@H]3COC)nc(-c3ccccc3)n2)CC1` (racemic): the “inhibition (INH)” value (on Cytochrome P450 3A4 [1]; on Cytochrome P450 3A4 [4]; in data set [6]; at Cytochrome P450 2C9; at Cytochrome P450 2D6) was “Not Active” in each case. Further, the figures for the IC50 at P2Y purinoceptor 12 and with Platelet [5] were 3 nM and 21 nM, respectively. Also, the solubility result in [2] and in data set [7] was “soluble” each time. Further, the Stability entry in the data set on Liver microsome [3] and in the data set with Liver microsome [9] was “Stable” in each case. Further, the “Ratio IC50” value in [10] was determined as 7.

`CCOC(=O)N1CCN(C(=O)[C@H](CCC(=O)O)NC(=O)c2cc(NCCN(C)C)nc(-c3ccccc3)n2)CC1`: the “inhibition (INH)” value (at Cytochrome P450 3A4 [1]; at Cytochrome P450 3A4 [4]; in data set [6]; at Cytochrome P450 2C9; at Cytochrome P450 2D6) was “Not Active” each time. The 50% inhibitory concentration (IC50) at P2Y purinoceptor 12 is 2780 nM. Also, the solubility entry in data set [2] and in [7] was “soluble” throughout. In addition, the Stability result with Liver microsome [3] and with Liver microsome [9] was “Stable” each time.

On to `CCOC(=O)N1CCN(C(=O)[C@H](CCC(=O)O)NC(=O)c2cc(NCCN3CCOCC3)nc(-c3ccccc3)n2)CC1`, for which the “inhibition (INH)” value (at Cytochrome P450 3A4 [1]; at Cytochrome P450 3A4 [4]; in data set [6]; on Cytochrome P450 2C9; at Cytochrome P450 2D6) was “Not Active” throughout. In addition, on P2Y purinoceptor 12, the IC50 stood at 257 nM. Moreover, the solubility result in [2] and in data set [7] was “soluble” in each case. Further, the Stability result in the data set on Liver microsome [3] and in the data set on Liver microsome [9] was “Stable” each time. Also, in the data set with Platelet [8], the Activity turned out to be 30%.
